# High-throughput results (PubChem)
# In the library only some 1.5% were active in any assay of this set; here they are far more common.
# UBC13 polyUb: inhibitors of human UBC13 polyubiquitin chain formation. TR-FRET. inhibition, % at 20 µM. 330,000 compounds, 0.47% hits. AID 485273; in the data active = inhibition above about 45%, passing the limit was not always enough; inconclusive = no clear call, values can overlap the other calls
# Apaf-1 inh: blocks human Apaf-1 apoptosome activity. O14727. reconstituted apoptosome caspase-3 activity, DEVD-Rh110 fluorescence. inhibition, % at 20 µM. 330,000 compounds, 0.71% hits; active = inhibition of at least 40% at 20 µM;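 also: plate controls were DMSO wells for no effect and DEVD-CHO caspase inhibitor wells for full effect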
#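 System – cell-free apoptosome with Apaf-1, procaspase-3 and caspase-9 · Buffer or medium – pH 7.5 Hepes buffer with CHAPS, BSA, DTT · Also added – cytochrome c with DEVD-Rh110 · Times – 30 min compound preincubation, 50 min activation, room temperature · Technique – Rh110 fluorescence intensity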
# UCH37 inh: inhibitors of human deubiquitinating enzyme UCH37; Q9Y5K5; inhibition, % (concentration not given with the values); purified proteasome/UCH37, Ub-AMC cleavage fluorescence; 330,000 compounds, 0.33% hits;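 active = mean inhibition over replicate wells above about 20%, limit read from the data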;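 also: 0% = compound-free wells with enzyme and 100% = wells lacking proteasome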
# Target sequence (Q9Y5K5 whole entry, looked up): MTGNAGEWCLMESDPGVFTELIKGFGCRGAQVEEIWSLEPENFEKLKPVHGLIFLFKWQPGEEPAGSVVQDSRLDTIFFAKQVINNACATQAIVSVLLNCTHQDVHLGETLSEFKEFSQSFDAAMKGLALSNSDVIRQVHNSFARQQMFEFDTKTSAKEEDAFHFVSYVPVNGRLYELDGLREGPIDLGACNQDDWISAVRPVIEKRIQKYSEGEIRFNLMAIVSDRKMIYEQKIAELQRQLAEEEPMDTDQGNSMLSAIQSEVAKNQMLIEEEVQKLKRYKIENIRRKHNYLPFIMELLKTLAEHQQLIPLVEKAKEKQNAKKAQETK
#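 Material: human UCH37 enzyme supplied as purified proteasome complex / Amount: 0.15 nM proteasome as dispensed / Buffer or medium: pH 7.4 Tris-HCl (50 mM) with ovalbumin, ATP-MgCl2, DTT / Times: preincubation 30 min, reaction 25 min, room temperature / Technique: AMC fluorescence from Ub-AMC cleavage, excitation 355 nm, emission 460 nm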
# PREPL inh: inhibits the human prolyl oligopeptidase-like enzyme. Q4J6C6. recombinant PREPL, fluorescence polarization activity-based probe. inhibition, % at 5.96 µM. 320,000 compounds, 0.68% hits. AID 2751; in the data active = inhibition above about 43%;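 also: 0% = enzyme with DMSO and 100% = wells lacking enzyme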
# Casp3 UBC13 ctr: caspase-3 inhibition (UBC13 counter-screen) | 1,400 compounds, 4% hits | AID 488856 | Recombinant caspase-3, Caspase-Glo 3/7 luminescence, 60 min | inhibition, % at 20 µM | shares compounds with UBC13 polyUb;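 active = mean inhibition across replicates above about 26%, limit read from the data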;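 also: plate controls were DMSO with caspase-3 for no effect and DMSO wells lacking enzyme for full effect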
# Target sequence (P42574 whole entry, looked up): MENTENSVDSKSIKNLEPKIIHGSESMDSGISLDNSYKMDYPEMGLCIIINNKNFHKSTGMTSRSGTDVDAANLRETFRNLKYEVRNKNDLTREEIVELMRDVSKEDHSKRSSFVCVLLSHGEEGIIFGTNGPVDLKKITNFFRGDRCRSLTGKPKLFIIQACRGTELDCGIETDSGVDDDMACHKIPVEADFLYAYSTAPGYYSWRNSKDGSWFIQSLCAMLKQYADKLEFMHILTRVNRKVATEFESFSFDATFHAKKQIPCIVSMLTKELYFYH
# UBC13 conf: confirmation of human UBC13 polyubiquitin inhibitors. shares compounds with UBC13 polyUb. UBC13 polyubiquitination, TR-FRET, biochemical. inhibition, % at 10 µM. 1,400 compounds, 68% hits; in the data active = inhibition above about 45%; inconclusive = no clear call, values can overlap the other calls
# Numbers without * were called inactive; ? = inconclusive; · = no result shown.
SMILES,UBC13 polyUb,Apaf-1 inh,UCH37 inh,PREPL inh,Casp3 UBC13 ctr,UBC13 conf
CN(C)CCNc1ncnc2c1sc1nc(-c3ccccc3)c3c(c12)CCCC3,62.4*,30.3,-2.1,9.7,2.0,103.4*
CC(=NNC(=O)Cc1ccc(Br)cc1)c1cccnc1,·,·,0.0,·,·,·
S=c1nc[nH]c2c1[nH]c1ccc(Cl)cc12,-237.0,-22.3,4.1,-0.3,·,·
COc1ccc(-c2nn(-c3ccccc3)cc2C=NNc2ccccn2)cc1OC,·,·,-8.8,·,·,·
COc1ccc(N2CSC3=C(C#N)C(c4cc(OC)ccc4OC)CC(=O)N3C2)c(OC)c1 (stereo not drawn),-50.4,32.0,8.8,13.6,·,·
Cc1ccc(C=NOC(=O)c2c(C)noc2-c2snnc2C)cc1,·,·,6.5,·,·,·
Fc1ccc(CON=CC2=C(Cl)c3ccccc3CC2)cc1,·,·,6.0,·,·,·
CCSc1nc(N2CCCCC2)c2c(c1C#N)CCCC2,47.1*,10.8,3.4,-7.5,1.7,45.6*
Cc1cc(N2CCN(C(=O)c3ccco3)CC2)c2ccccc2n1,-1.6,-6.4,8.5,11.8,·,·
CNC(=O)COC(=O)/C=C/c1cn(-c2ccccc2)nc1-c1ccc(C)o1,54.8*,11.6,-148.6,-3.0,0.0,44.4
O=C(Cn1nc(-c2nn(CC(=O)c3ccccc3)c3[n+]2CCCCC3)[n+]2c1CCCCC2)c1ccccc1,78.1*,-7.3,3.1,39.4,1.8,13.2
Cn1c(Cl)c(C=NOC(=O)C(C)(C)C)c2ccccc21,·,·,2.0,·,·,·
CC(C)C(=O)Nc1ccc2nn(-c3ccc(F)cc3)nc2c1,11.0,-95.1,-136.4,5.8,·,·
S=C(NN=C1CCc2ccccc21)NC1CCCCC1,·,·,-0.3,·,·,·
COc1cc(C2CC(=O)Oc3c(C(CCN4CCOCC4)c4ccc(N(C)C)cc4)c(OC)cc(OC)c32)cc(OC)c1OC (stereo not drawn),14.8,9.3,0.1,37.6,·,·
CCN(Cc1ccccc1)S(=O)(=O)c1ccc(C(=O)N(CCCN(C)C)c2nc3ccc(F)cc3s2)cc1,30.0,20.8,4.8,2.5,·,·
CCc1cc2c(=O)n(-c3ccccc3)c(=S)[nH]c2s1,47.8*,-17.7,5.3,0.6,1.6,?
COc1cc(/C=C2/SC(=Nc3ccc(O)cc3)NC2=O)cc(OC)c1O,48.0*,2.6,·,-23.1,-2.9,46.7*
COc1ccc(Cl)cc1Nc1nc(NCCO)nc(N2CCCCC2)n1,62.3*,8.2,1.6,5.2,5.9,32.0
CCC(CO)Oc1cc(NCc2ccc(O)cc2)c2ncn(C(C)C)c2c1 (stereo not drawn),3.5,3.9,0.9,16.8,·,·
O=C(CCc1nnc2ccc(N3CCCC3)nn12)Nc1ccc(F)c(F)c1,49.9*,-4.2,-8.7,1.8,-3.4,?
CCOC(=O)c1sc2nc(C3CC3)cc(-c3ccc(OC)cc3)c2c1N,48.3*,12.2,-59.7,19.1,-3.1,?
Cc1cc2nc(Cl)c(Cl)nc2cc1C,46.6*,-0.8,1.8,-7.1,6.8,7.1
C#CCOCCOCCOCCNc1nc(N2CCN(C(=O)[C@H]([C@@H](C)CC)n3cc([C@@H](N)Cc4ccc(O)cc4)nn3)CC2)nc(N2CCN(C(=O)[C@H](Cc3ccc(O)cc3)n3cc([C@@H](N)C(C)CC)nn3)CC2)n1 (stereo partly drawn),63.8*,34.7,-7.7,22.7,1.0,56.8*
CC(C)c1c(C(=O)NN=C2CCc3ccccc32)nnn1-c1nonc1N,·,·,-33.0,·,·,·
SMILES,UBC13 polyUb,Apaf-1 inh,UCH37 inh,PREPL inh,Casp3 UBC13 ctr,UBC13 conf
Cc1c(NC(=O)CCCN2C(=O)c3cccc4cccc(c34)C2=O)c(=O)n(-c2ccccc2)n1C,80.9*,2.1,-15.3,10.6,3.3,94.4*
CCCC(=NNC(=O)C1CCCC1)c1ccccc1,·,·,4.7,·,·,·
CCCCn1c(SCC(=O)Nc2cc(C)[nH]n2)nc2ccsc2c1=O,49.7*,-13.2,-0.8,3.2,-2.0,53.0*
COc1ccc(OCC(=O)NNC(=S)NC(=O)c2ccc([N+](=O)[O-])cc2)cc1,60.1*,-11.5,1.0,-2.0,-1.0,30.9
O=c1c2cc(N3CCOCC3)ccc2[nH]c(=S)n1Cc1ccccc1Cl,45.2*,8.8,-161.0,-5.0,-3.8,?
O=C(NCC1CCN(Cc2ccc(F)cc2)CC1)C1CCCN(c2ncnc3c2nc2n3CCCCC2)C1 (stereo not drawn),78.5*,4.4,6.9,13.9,-2.8,95.4*
O=C(NN=Cc1ccccc1)c1sccc1OCc1ccc(F)cc1,·,·,4.4,·,·,·
CCCCNc1c(-c2ccc(OC)c(SC3CCCCC3)c2)nc2cc(C)ccn12,49.9*,21.3,-162.8,18.4,2.7,21.7
O=C(NNC(=O)c1ccccn1)c1ccc(OC(F)F)cc1,96.0*,-4.5,-2.7,6.2,59.1*,67.7*
N#C/C(=C\Nc1ccc2c(c1)OCCO2)c1nc2ccccc2[nH]1,-7.1,32.5,0.7,26.3,·,·
CCCCCCSc1cc(-c2nc3cc(C)ccn3c2NC2CCCCC2)ccc1OC,50.8*,21.4,-146.7,6.9,-1.4,29.8
COc1ccc(CC(=O)NN=Cc2ccc(-c3cccc(C(=O)O)c3)o2)cc1OC,·,·,-1.2,·,·,·
COc1cc(C(=O)Nc2cccc(S(=O)(=O)N3CCCC3)c2)cc(OC)c1C,75.0*,-5.7,2.2,-12.7,0.3,69.9*
C/C(C=NNC(=O)c1cccnc1)=C\c1ccco1,·,·,10.6,·,·,·
Fc1ccc(Nc2nc(-c3ccncc3)cs2)cc1,-1.5,0.4,0.8,9.1,·,·
COc1ccnc2c1c(=O)n(Cc1ccc(F)cc1)c(=O)n2C,56.7*,-11.4,3.4,-13.3,0.4,66.7*
CCOC(=O)c1cc(-c2ccc(OC)cc2F)nc2c1c(C)nn2CCC#N,48.8*,15.4,-171.4,-0.7,-2.8,43.5
CCOc1ccc(Cl)cc1C=NNC(N)=O,·,·,1.4,·,·,·
COc1cc(C(C)=NNC(=S)NC(C)C)cc(OC)c1OC,·,·,1.7,·,·,·
O=C(NN=C1C2CC3CC(C2)CC1C3)c1ccncc1,-3.1,2.7,2.0,2.8,·,·
O=c1cnnc(NN=Cc2ccccn2)[nH]1,·,·,4.5,·,·,·
O=C(COC(=O)c1cc(Br)ccc1O)Nc1cccnc1Cl,47.4*,8.6,-3.5,-8.7,0.5,?
CCOc1ccc(NC(=O)CC(C)=NNC(=O)Cc2cccs2)cc1,·,·,-0.5,·,·,·
COc1cccc2sc(N(CCCN(C)C)C(=O)c3sc4ccccc4c3Cl)nc12,45.4*,-1.4,6.8,-55.8,1.6,68.7*
Cc1ccc(NC(=O)CS(=O)CC(=O)NCCCc2ccccc2)cc1Cl (stereo not drawn),64.9*,-8.0,5.7,-10.9,2.7,73.3*
SMILES,UBC13 polyUb,Apaf-1 inh,UCH37 inh,PREPL inh,Casp3 UBC13 ctr,UBC13 conf
CCCc1nc2ccccc2c(=O)n1NC(=O)c1c(O)c2ccccc2n(C)c1=O,46.8*,-0.6,3.6,0.4,1.1,12.0
COc1ccc(C=NNC(=O)CC#N)cc1Oc1nc(Cl)ncc1F,·,·,1.6,·,·,·
COc1ccccc1N(CC(=O)NN=Cc1ccc(OCC(=O)NCc2ccco2)cc1)S(=O)(=O)c1ccc(C)cc1,·,·,1.6,·,·,·
COc1cc(/C=N\NC(=O)c2sc(N)nc2C)cc(OC)c1OC,104.9*,-1.7,·,1.8,1.4,111.3*
C(/C=C/c1ccco1)=NN1CCN(c2ccccc2)CC1,·,·,6.6,·,·,·
Cc1ccc(C=NNc2ccc(C(=O)O)cc2)s1,·,·,11.5,·,·,·
